Assay results from ChEMBL document CHEMBL1148384, “Design and synthesis of peptidomimetic protein farnesyltransferase inhibitors as anti-Trypanosoma brucei agents” (J Med Chem, 2004).

How the values were obtained:
[1] = tested on: protein farnesyltransferase (Trypanosoma brucei); assay: Inhibition of against Trypanosoma brucei protein farnesyltransferase at 50 nM concentration
NIH3T3 = assay: Effective dose against murine 3T3 fibroblasts cells; assay type: functional; conditions: Mus musculus, read-out: ED50 (the source's name)
In short: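 Murine 3T3 fibroblasts were grown in RPMI 1640 with 10% FBS and held 72 h with compound at 37 °C, 5% CO2.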

[2] = tested on: Trypanosoma brucei brucei; assay: Effective dose required to inhibit the growth of Trypanosoma brucei; assay type: functional; conditions: read-out: ED50 (the source's name)
In short: (§1)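 Bloodstream-form strain 427 was grown in HMI-9 with 10% FBS at 37 °C, 5% CO2. Cells were seeded at 1 × 10^4 trypomastigotes/well in triplicate, with serial dilutions from 20 mM DMSO stocks. Growth was read with Alamar Blue at 48 h, pentamidine served as positive control, and ED50 was fitted from the curves.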

[3] = tested on: Trypanosoma brucei rhodesiense; assay: Effective dose required to inhibit the growth of Trypanosoma brucei rhodesiense; assay type: functional; conditions: read-out: ED50 (the source's name)
In short: (§2)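 Bloodstream-form trypomastigotes of strain STIB 900 were grown in HMI-18 with nonessential amino acids, glucose and 15% heat-inactivated FCS at 37 °C, 5% CO2. Compounds were given as serial dilutions, in triplicate, from 1 × 10^4 cells/well. Cultures ran 72 h before Alamar Blue read-out, and ED50 was fitted.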

[4] = tested on: Trypanosoma brucei rhodesiense; assay: Dose required to inhibit growth of Trypanosoma brucei rhodesiense; 0.14-0.8 uM; assay type: functional; conditions: read-out: ED50 (the source's name)
In short: as §2

[5] = tested on: Trypanosoma brucei brucei; assay: Dose required to inhibit growth of Trypanosoma brucei; 0.5-5 uM; assay type: functional; conditions: read-out: ED50
In short: as §1

[6] = tested on: protein farnesyltransferase (Trypanosoma brucei); assay: Inhibition of Trypanosoma brucei protein farnesyltransferase at 50 nM (0-14%)

Structure (SMILES)	inhibition [1] [%]	EC50 [2] [µM]	EC50 [3] [µM]	EC50 [4] [µM]	EC50 [5] [µM]	inhibition [6] [%]	EC50 (NIH3T3) [µM]
CCCCCn1cnc(CNc2ccc(C(=O)N[C@@H](CCSC)C(=O)O)c(-c3ccccc3)c2)c1	11.5	–	–	–	–	–	–
CSCC[C@H](NC(=O)c1ccc(NC[C@@H](N)CS)cc1-c1ccccc1)C(=O)O	–	> 25	9.2	–	–	–	> 25
CSCC[C@H](NC(=O)c1ccc(NCc2cn(Cc3ccc(-c4ccccc4)cc3)cn2)cc1-c1ccccc1)C(=O)O	4.5	–	–	–	–	–	–
CSCC[C@H](NC(=O)c1ccc(CNCc2c[nH]cn2)cc1-c1ccccc1C)C(=O)OC(C)C	6.2	0.005	0.003	–	–	–	10
CSCC[C@H](NC(=O)c1ccc(NCc2cn(CC3CCCCC3)cn2)cc1-c1ccccc1)C(=O)O	12	–	–	–	–	–	–
CSCC[C@H](NC(=O)c1ccc(CNCc2[nH]cnc2C)cc1-c1ccccc1C)C(=O)O	68.5	> 10	–	–	–	–	> 10
COC(=O)[C@H](CCSC)NC(=O)c1ccc(CN(Cc2c[nH]cn2)Cc2c[nH]cn2)cc1-c1ccccc1C	66.2	0.1	0.0015	–	–	–	> 10
CCCCCn1cncc1CNc1ccc(C(=O)N[C@@H](CCSC)C(=O)O)c(-c2ccccc2)c1	80.6	–	–	–	–	–	–
CCOC(=O)[C@H](CCSC)NC(=O)c1ccc(CNCc2c[nH]cn2)cc1-c1ccccc1C	10.4	0.01	0.005	–	–	–	10
CSCC[C@H](NC(=O)c1ccc(NCc2cncn2CC2CCCCC2)cc1-c1ccccc1)C(=O)O	69.8	–	–	–	–	–	–
COC(=O)[C@H](CCSC)NC(=O)c1ccc(CNCc2c[nH]cn2)cc1-c1ccccc1C	41	0.025	0.0026	–	–	–	25

Second part, led by results:

inhibition [1] [%]	EC50 [2] [µM]	EC50 [3] [µM]	EC50 [4] [µM]	EC50 [5] [µM]	inhibition [6] [%]	Structure (SMILES)	EC50 (NIH3T3) [µM]
7	0.5	0.1	–	–	–	COC(=O)[C@H](CCSC)NC(=O)c1ccc(CNCc2cncn2Cc2ccc(C#N)cc2)cc1-c1ccccc1C	> 10
1.2	10	8.2	–	–	–	N#Cc1ccc(Cn2cncc2CNc2ccc(C(=O)NCc3ccccc3)c(-c3ccccc3)c2)cc1	> 10
–	–	–	≤ 0.8	≤ 5	≤ 14	COC(=O)[C@H](CCSC)NC(=O)c1ccc(NCc2cncn2Cc2ccc(C#N)cc2)cc1-c1ccccc1	> 10
2.2	> 10	–	–	–	–	N#Cc1ccc(Cn2cncc2CNc2ccc(C(=O)Nc3cccc(C#N)c3)c(-c3ccccc3)c2)cc1	> 10
0	> 10	45	–	–	–	N#CCNC(=O)c1ccc(NCc2cncn2Cc2ccc(C#N)cc2)cc1-c1ccccc1	> 10
9.1	> 10	3	–	–	–	N#Cc1ccc(Cn2cncc2CNc2ccc(C(=O)Nc3cccc([N+](=O)[O-])c3)c(-c3ccccc3)c2)cc1	> 10
–	–	–	> 0.14	≤ 5	14	COC(=O)[C@H](CCSC)NC(=O)c1ccc(NCc2cncn2Cc2ccc(-c3ccccc3)cc2)cc1-c1ccccc1	> 10
–	–	–	≤ 0.8	≤ 5	≤ 14	COC(=O)[C@H](CCSC)NC(=O)c1ccc(NCc2cncn2Cc2ccc(Cl)cc2)cc1-c1ccccc1	> 10
–	–	–	≤ 0.8	≤ 5	≤ 14	COC(=O)[C@H](CCSC)NC(=O)c1ccc(NCc2cncn2Cc2ccc(C)cc2)cc1-c1ccccc1	> 10
17.1	> 10	3	–	–	–	CSCNC(=O)c1ccc(NCc2cncn2Cc2ccc(C#N)cc2)cc1-c1ccccc1	> 10
–	–	–	≤ 0.8	≤ 5	≤ 14	COC(=O)[C@H](CCSC)NC(=O)c1ccc(NCc2cncn2Cc2ccc([N+](=O)[O-])cc2)cc1-c1ccccc1	> 10
8.4	> 10	5.3	–	–	–	CC(C)NC(=O)c1ccc(NCc2cncn2Cc2ccc(C#N)cc2)cc1-c1ccccc1	> 10
